What all share (type): functional
The test system of assay [1] is Rattus norvegicus. Briefly: In vivo effect on heart rate of anesthetized rats following 3 mg/kg i.v. Particulars: route intravenous. The method, boiled down:
(§1)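 Male Wister rats (270–350 g), anesthetized (pentobarbital ip per methods; urethane per text). Compound at 3 mg/kg (salt form) in aqueous solution or saline, iv via jugular vein catheter. HR taken from the blood-pressure pulse wave; MBP = DBP + (SBP−DBP)/3. Maximal percent change from initial value; mean ± SEM, three to four experiments.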

The next assay is filed under the species Cavia porcellus. As to the kind of experiment: In vitro bradycardiac activity on isolated right atrium of guinea pig. Particulars: Cardiac atrium. In outline: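 Male Hartley guinea pigs (250–400 g); spontaneously beating right atria in Tyrode's solution at 37 °C, 95% O2/5% CO2, 1 g tension, 90 min equilibration. Compound added cumulatively at 45 min intervals; beat rate counted from isometric contraction. Value = concentration giving 30% reduction from initial spontaneous rate; mean ± SEM, three to six experiments.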

The test system of assay [2] is Rattus norvegicus. As to the kind of experiment: In vivo effect on mean blood pressure of anesthetized rats following 3 mg/kg i.v. Particulars: route intravenous. The method, boiled down: as §1

In general, EC30 refers to the point of the concentration-response curve where the effect stands at 30%. Regarding `COc1cc2c(cc1OC)C(=O)N(C1CCCN(CCCOc3ccc4c(c3)OCO4)C1)CC2.Cl` (stereo not given), the Change in the assay with Rattus norvegicus [1] is -48%; in the assay with Rattus norvegicus [2], -14%. Also, in the assay listed under Cavia porcellus, it took 0.067 µM to reach the 30% level (EC30).
Take `COc1cc2[nH]c(=O)n(C3CCCN(CCCOc4ccc5c(c4)OCO5)C3)c(=O)c2cc1OC` (stereo not given): the EC30 in the assay filed under Cavia porcellus is 0.92 µM. This counts as sub-micromolar.
With `COc1cc2c(cc1OC)C(=O)N(C1CCCN(CCCOc3ccc(Cl)cc3)C1)CC2.Cl` (stereo not given), the figures for the Change in the assay on Rattus norvegicus [1] and in the assay with Rattus norvegicus [2] were -32% and -12%, respectively. Moreover, the EC30 in the assay filed under Cavia porcellus was 0.35 µM.
`COc1cc2c(cc1OC)C(=O)N(C1CCCN(CCCOc3ccc4c(c3)CCC4)C1)CC2` (stereo not given) returned an EC30 in the assay filed under Cavia porcellus of 0.89 µM. This counts as sub-micromolar.
With `CCOc1ccc(OCCCN2CCCC(N3CCc4cc(OC)c(OC)cc4C3=O)C2)cc1.Cl` (stereo not given), the Change in the assay with Rattus norvegicus [1] is recorded as -49%; in the assay with Rattus norvegicus [2], -7.8%. In addition, in the assay filed under Cavia porcellus, it took 0.097 µM to reach the 30% level (EC30).
The corresponding values for `COc1cc2ncn(C3CCCN(CCCOc4ccc5c(c4)OCO5)C3)c(=O)c2cc1OC.Cl` (stereo not given) are -34%, -20% and 0.26 µM.
Consider `COc1cc2c(cc1OC)C(=O)N(C1CCCN(CCCOc3ccc4[nH]ccc4c3)C1)CC2` (stereo not given), for which it took 0.36 µM to reach the 30% level in the assay filed under Cavia porcellus (EC30).
With `COc1cc2c(cc1OC)C(=O)N(C1CCCN(CCCOc3ccc([N+](=O)[O-])cc3)C1)CC2.Cl` (stereo not given), the Change is given as -5.6% with Rattus norvegicus [1] and 41% in the assay with Rattus norvegicus [2]. The compound also gave a 30% effect concentration (EC30) in the assay filed under Cavia porcellus of 0.27 µM.
Regarding `COc1cc2c(cc1OC)C(=O)N(C1CCCN(CCCOc3ccccc3OC)C1)CC2` (stereo not given), it took 0.39 µM to reach the 30% level in the assay listed under Cavia porcellus (EC30).
Still for that read-out and setting: for `COc1cc2c(cc1OC)C(=O)N(C1CCCN(CCCOc3ccc(N)cc3)C1)CC2` (stereo not given) the value was 1.6 µM.
As for `COc1ccc(OCCCN2CCCC(N3CCc4cc(OC)c(OC)cc4C3=O)C2)cc1OC.Cl` (stereo not given), the figures for the Change in the assay on Rattus norvegicus [1] and with Rattus norvegicus [2] were -56% and -18%, respectively. In the assay filed under Cavia porcellus, this compound displayed an EC30 of 0.11 µM.
The compound `COc1cc2c(cc1OC)C(=O)N(C1CCCN(CCCOc3ccc(C(F)(F)F)cc3)C1)CC2` (stereo not given) showed an EC30 in the assay listed under Cavia porcellus of 0.79 µM.
As for `COc1cc2ccn(C3CCCN(CCCOc4ccc5c(c4)OCO5)C3)c(=O)c2cc1OC.Cl` (stereo not given), the Change with Rattus norvegicus [1] was -26%; with Rattus norvegicus [2], 11%. In the assay filed under Cavia porcellus, this compound returned an EC30 of 0.2 µM.
Taken in the same sequence, the figures for `COc1cc2c(cc1OC)C(=O)N([C@H]1CCCN(CCCOc3ccc4c(c3)OCO4)C1)CC2.Cl` were -53%, -23% and 0.068 µM.
Taken in the same sequence, the figures for `COc1cccc(OCCCN2CCCC(N3CCc4cc(OC)c(OC)cc4C3=O)C2)c1.Cl` (stereo not given) were -47%, -11% and 0.14 µM.
Taken in the same sequence, the figures for `COc1cc2c(cc1OC)C(=O)N(C1CCCN(CCCOc3ccc(F)cc3)C1)CC2.Cl` (stereo not given) were -39%, -17% and 0.24 µM.
In the assay listed under Cavia porcellus, `COc1cc2c(cc1OC)C(=O)N(C1CCCN(CCCOc3ccc(O)cc3)C1)CC2` (stereo not given) came in with an EC30 of 0.89 µM.
Same read-out and setting: for `COc1ccc(C(=O)N(C)C2CCCN(CCCOc3ccc4c(c3)OCO4)C2)cc1OC` (stereo not given) the value was 3.5 µM.
Consider `COc1ccc(CCN(C)CCCN2CCc3cc(OC)c(OC)cc3CC2=O)cc1OC.Cl` [ZATEBRADINE HYDROCHLORIDE], for which the Change is on record as -47% in the assay with Rattus norvegicus [1] and 5.4% in the assay with Rattus norvegicus [2]. Also, in the assay listed under Cavia porcellus, the 30% effect level (EC30) was put at 0.26 µM.
`COc1cc2c(cc1OC)C(=O)N(C1CCCN(CCCOc3ccc(C(N)=O)cc3)C1)CC2` (stereo not given) registered an EC30 in the assay filed under Cavia porcellus of 5.7 µM.
With `COc1cc2c(cc1OC)C(=O)N(C1CCCN(CCCOc3ccccc3)C1)CC2.Cl` (stereo not given), the figures for the Change in the assay with Rattus norvegicus [1] and in the assay on Rattus norvegicus [2] were -32% and 3.2%, respectively. In the assay filed under Cavia porcellus, this compound yielded an EC30 of 0.39 µM.
Turning to `CCCOc1ccc(OCCCN2CCCC(N3CCc4cc(OC)c(OC)cc4C3=O)C2)cc1` (stereo not given), the EC30 in the assay filed under Cavia porcellus was determined as 0.27 µM.
Consider `COc1cc2c(cc1OC)C(=O)N(C1CCCN(CCCOc3ccc(Br)cc3)C1)CC2` (stereo not given), for which the EC30 in the assay filed under Cavia porcellus came out at 0.47 µM.
For `COc1cc2c(cc1OC)C(=O)N(C1CCCN(CCCOc3ccc(C)cc3)C1)CC2.Cl` (stereo not given), the values for the Change with Rattus norvegicus [1] and in the assay with Rattus norvegicus [2] were -37% and -12%, respectively. Further, the 30% effect concentration (EC30) in the assay listed under Cavia porcellus was determined as 0.14 µM.
The corresponding values for `COc1cc2c(cc1OC)C(=O)N(C1CCCN(CCCOc3ccc4c(c3)OCCO4)C1)CC2.Cl` (stereo not given) are -44%, -12% and 0.13 µM.
As for `COc1cc2c(cc1OC)C(=O)N(C1CCCN(CCCOc3ccc(OCc4ccccc4)cc3)C1)CC2` (stereo not given), the EC30 in the assay filed under Cavia porcellus was 1.3 µM.
As for `COc1ccc(C(=O)NC2CCCN(CCCOc3ccc4c(c3)OCO4)C2)cc1OC.Cl` (stereo not given), the Change in the assay on Rattus norvegicus [1] is reported as -29%; with Rattus norvegicus [2], -11%. In addition, the EC30 in the assay listed under Cavia porcellus was determined as 0.42 µM.
As for `COc1cc2c(cc1OC)C(=O)N(C1CCCN(CCCOc3cc(OC)c(OC)c(OC)c3)C1)CC2` (stereo not given), in the assay filed under Cavia porcellus, it took 1.6 µM to reach the 30% level (EC30).
Turning to `COc1ccc(OCCCN2CCCC(N3CCc4cc(OC)c(OC)cc4C3=O)C2)cc1.Cl` (stereo not given), the Change with Rattus norvegicus [1] is on record as -49%; with Rattus norvegicus [2], -16%. Besides, the 30% effect level in the assay listed under Cavia porcellus (EC30) was put at 0.099 µM.
The corresponding values for `COc1cc2c(cc1OC)C(=O)N(C1CCCN(CCCOc3ccc(C#N)cc3)C1)CC2.Cl` (stereo not given) are -23%, -6.8% and 0.24 µM.
`COc1cc2c(cc1OC)C(=O)N(C1CCCN(CCCOc3ccc(OC(C)C)cc3)C1)CC2` (stereo not given) had an EC30 in the assay filed under Cavia porcellus of 0.33 µM.
For the compound `COc1cc2c(cc1OC)CN(C1CCCN(CCCOc3ccc4c(c3)OCO4)C1)CC2.Cl` (stereo not given), the values for the Change in the assay on Rattus norvegicus [1] and with Rattus norvegicus [2] were -47% and -7.1%, respectively. The same compound displayed an EC30 in the assay filed under Cavia porcellus of 0.25 µM.
`COc1cc2c(cc1OC)C(=O)N(C1CCCN(CCCOc3ccc(NC(C)=O)cc3)C1)CC2` (stereo not given): the EC30 in the assay listed under Cavia porcellus is 0.76 µM. This counts as sub-micromolar.
On to `COc1cc2c(cc1OC)C(=O)N([C@@H]1CCCN(CCCOc3ccc4c(c3)OCO4)C1)CC2.Cl`, for which the values for the Change in the assay on Rattus norvegicus [1] and with Rattus norvegicus [2] were -55% and -13%, respectively. In the assay filed under Cavia porcellus, this compound returned an EC30 of 0.079 µM.
Taken in the same sequence, the figures for `COC(=O)c1ccc(OCCCN2CCCC(N3CCc4cc(OC)c(OC)cc4C3=O)C2)cc1.Cl` (stereo not given) were -30%, -2.3% and 0.11 µM.

Source of the values: ChEMBL document CHEMBL1145139, “Synthesis and pharmacological evaluation of 1-oxo-2-(3-piperidyl)-1,2,3,4- tetrahydroisoquinolines and related analogues as a new class of specific bradycardic agents possessing I(f) channel inhibitory activity” (2003).
